Test results taken from article PMC12505120 (RSC Advances, 2025).
Where two headings read alike, the source gives them in different places.

Key:
HSA = HSA (Homo sapiens, UniProt P02768); test: HSA tryptophan fluorescence quenching; assay type: binding; conditions: for Stern–Volmer quenching constant Ksv × 10^4: values × 10^4, HSA 2.5 μM, Tris–HCl pH 7.4, 10% DMSO, 24 h; for ΔG: ΔG = −RT ln Kb; for predominant interaction mode with HSA: according to Ross's proposal from the signs of ΔH and ΔS
In short: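 HSA in Tris–HCl (4.5 mM Trizma HCl, 0.5 mM Trizma base, 50 mM NaCl) held at 2.5 μM with test compound at 1, 2.5, 5, 10, 15, 20, 25 or 30 μM, using 10% DMSO. Incubated 24 h in a water bath at 300 K or 310 K. Excitation 270 nm, emission 300–500 nm, triplicates. Intensity at 330 nm fitted to Stern–Volmer (F0/F vs [Q]) and log((F0−F)/F) vs log[Q]. ΔG = −RT ln Kb.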

[1] = system: bovine serum albumin (BSA); conditions: cited from earlier work

Chain of HSA (P02768 25-609): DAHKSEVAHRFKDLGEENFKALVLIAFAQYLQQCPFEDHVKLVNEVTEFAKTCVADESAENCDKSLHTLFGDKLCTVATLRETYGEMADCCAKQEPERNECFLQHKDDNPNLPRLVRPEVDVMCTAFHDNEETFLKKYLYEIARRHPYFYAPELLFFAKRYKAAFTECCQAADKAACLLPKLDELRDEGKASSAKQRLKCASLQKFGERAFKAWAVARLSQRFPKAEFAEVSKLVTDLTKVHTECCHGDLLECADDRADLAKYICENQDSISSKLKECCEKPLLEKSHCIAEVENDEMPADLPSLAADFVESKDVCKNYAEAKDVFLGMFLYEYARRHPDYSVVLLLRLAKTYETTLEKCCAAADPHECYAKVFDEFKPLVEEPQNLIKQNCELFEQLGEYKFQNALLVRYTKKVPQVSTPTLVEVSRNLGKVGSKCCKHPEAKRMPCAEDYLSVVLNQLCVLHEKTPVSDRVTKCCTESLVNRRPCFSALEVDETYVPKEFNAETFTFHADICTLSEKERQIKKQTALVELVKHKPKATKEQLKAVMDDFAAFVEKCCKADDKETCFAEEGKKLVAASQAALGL

Row | ΔS (HSA; T 300 K) | Stern–Volmer quenching constant Ksv × 10^4 (HSA; T 300 K) | ΔG (HSA; T 300 K) | ΔS (HSA; T 310 K) | Stern–Volmer quenching constant Ksv × 10^4 (HSA; T 310 K) | ΔG (HSA; T 310 K) | predominant interaction mode with HSA (HSA) | fluorescence quenching mechanism (HSA; from temperature dependence of Ksv at 300 and 310 K) | SMILES | binding constant to BSA ([1]; HPBI complexed with benzoxaborole) | binding constant to BSA ([1]; free HPBI)
1 | 105.1 J mol^−1 K^−1 | 10.1 M^−1 | -7 kcal/mol | 122.4 J mol^−1 K^−1 | 17.7 M^−1 | -8.58 kcal/mol | hydrophobic interactions |  | COc1ccc(/C=C/c2cccc3c2COB3O)cc1 [5a] |  | 
2 | 74.5 J mol^−1 K^−1 | 1.05 M^−1 | -6.69 kcal/mol | 22.9 J mol^−1 K^−1 | 0.53 M^−1 | -3.08 kcal/mol | electrostatic forces |  | COc1ccc(/C=C/c2ccc(B(O)O)cc2)cc1 [7a] |  | 
3 |  |  |  |  |  |  |  |  | Oc1ccccc1-c1nc2ccccc2[nH]1 [HPBI, 2-(2-hydroxyphenyl)benzimidazole] | 1.2e+06 M⁻¹ | 20000 M⁻¹
4 | 82.1 J mol^−1 K^−1 | 5.91 M^−1 | -5.69 kcal/mol | 83.3 J mol^−1 K^−1 | 8.69 M^−1 | -6.36 kcal/mol | hydrophobic interactions | dynamic fluorescence quenching mechanism | COc1ccc(/C=C/c2ccc(B3OC(C)(C)C(C)(C)O3)cc2)cc1 [3b] |  | 
